Screens deposited in PubChem BioAssay by several laboratories.
Compounds with a hit are over-represented: about 1.6% of the library has one in this group of screens.
Tb hexokinase: T. brucei hexokinase 1 inhibition; recombinant TbHK1, G6PDH-coupled NADH A340; inhibition, % at 10 µM; hit rate 0.11% among 220,000;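 active = inhibition of 50% or more in the single-dose primary screen; inactive = inhibition below 50%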
SDO1 yeast rescue: compounds rescuing growth of sdo1-depleted yeast, bone marrow failure model; S. cerevisiae sdo1-depleted JHY4D growth rescue, OD600 30 h; stronger effect = higher value; pdr5 snq2 efflux-pump mutant strain; z-score at 10 µM; hit rate 0.21% among 140,000;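 active = z-score above 3 at both the 24 hr and the 30 hr optical density reads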;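 note: z-score against mean and SD of all compound wells on the same plate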
Yeast growth inh: reduces growth of yeast BB579 in restrictive medium | S. cerevisiae BB579 growth, OD615, 48 h | inhibition, % at 10 µM | hit rate 0.51% among 140,000;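 active = inhibition above a set limit, 3 SD over the mean compound inhibition, cut at about 44% in these data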
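test system = yeast BB579 (DeaD) | buffer or medium = restrictive CSMM-D medium | doses = single compound dose of 10 µM, 0.25% DMSO final | times = 4 h preincubation and 48 h exposure at 30 °C | technique = culture absorbance at 615 nm | benchmarks = amphotericin B 10 µg/mL, positive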
RBBP9 inh: blocks human serine hydrolase RBBP9. O75884. recombinant RBBP9, FP-Rh probe fluorescence polarization. inhibition, % at 7.94 µM. hit rate 0.2% among 220,000;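 active = inhibition above the campaign mean of all tested compounds plus 3 SD, cut at about 14% in these data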;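 note: plate controls were DMSO wells with RBBP9 for no effect and wells lacking RBBP9 protein for full effect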
Target sequence (O75884 whole entry, looked up): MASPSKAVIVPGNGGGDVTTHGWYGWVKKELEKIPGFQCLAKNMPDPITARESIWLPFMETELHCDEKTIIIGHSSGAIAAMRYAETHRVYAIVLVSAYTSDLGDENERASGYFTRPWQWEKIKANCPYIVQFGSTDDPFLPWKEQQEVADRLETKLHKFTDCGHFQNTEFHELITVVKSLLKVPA
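Controls: DMSO-treated enzyme wells and wells lacking RBBP9 | Material: RBBP9 protein | Technique: Fluorescence polarization | Replication: Single well per compound, no replicates | Buffer or medium: Tris-NaCl-Pluronic buffer, pH 8.0 | Timing: 30 min compound preincubation, 45 min probe labeling, 25 °C | Read-out basis: Percent inhibition from mP, scaled between DMSO and no-protein wells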
Yeast life ext: yeast lifespan extension; S. cerevisiae growth with nicotinamide, OD615; deaD strain in restrictive glucose medium; inhibition of the nicotinamide effect, % at 10 µM; hit rate 0.68% among 130,000; AID 775;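 active = inhibition above a set limit, placed 3 SD over the median of all compounds, cut at about 26% in these data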;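 note: 0% = nicotinamide-treated wells and 100% = cells grown without nicotinamide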
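Measured by: optical density (absorbance) at 615 nm; System: modified budding yeast, DeaD strain; Medium: restrictive CSMM-D dextrose medium; Timing: 4 h preincubation then 48 h treatment at 30 °C.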
NCF1 inh: blocks human p47phox regulatory protein of NADPH oxidases | P14598 | p47phox/p22phox peptide binding, fluorescence polarization, 2 h | inhibition, % at 24.7 µM | hit rate 0.53% among 220,000;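 active = inhibition above about 30%, limit read from the data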;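 note: 0% = p47phox with labelled peptide and 100% = labelled peptide alone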
Target sequence (P14598 whole entry, looked up): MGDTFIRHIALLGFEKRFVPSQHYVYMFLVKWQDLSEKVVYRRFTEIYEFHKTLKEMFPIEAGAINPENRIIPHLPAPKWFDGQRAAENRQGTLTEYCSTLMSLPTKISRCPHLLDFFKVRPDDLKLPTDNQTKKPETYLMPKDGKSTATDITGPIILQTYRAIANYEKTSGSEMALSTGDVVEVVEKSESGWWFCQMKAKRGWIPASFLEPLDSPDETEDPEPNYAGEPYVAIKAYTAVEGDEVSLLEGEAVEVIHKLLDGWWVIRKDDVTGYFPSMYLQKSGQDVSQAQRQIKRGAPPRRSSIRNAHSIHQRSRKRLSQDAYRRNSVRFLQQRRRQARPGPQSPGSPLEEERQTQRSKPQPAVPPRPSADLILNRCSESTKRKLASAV
SDO1 rescue DR: confirmation of growth rescue in SDO1-depleted yeast, bone marrow failure; shares compounds with SDO1 yeast rescue; S. cerevisiae JHY4D (SDO1-depleted) growth rescue, OD600, 30 h; stronger effect = higher value; efflux-deficient strain, SNQ2 and PDR5 mutated; OD recovery (test concentration not listed); hit rate 44% among 440; AID 949;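 active = yeast growth recovered at 30 hours, either rising with dose fitted slope above 0.001 or with average optical density gain above 0.07, some results past the limit were not filed as active; inactive = growth falling with dose or no effect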;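 note: gain in OD600 from 0 h to 30 h averaged across all seven doses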
An asterisk follows results filed as active; / = not tested or not shown; ! = not active in a repeat.

SMILES | Tb hexokinase | SDO1 yeast rescue | Yeast growth inh | RBBP9 inh | Yeast life ext | NCF1 inh | SDO1 rescue DR
Nc1c2c3c(sc2nc(=O)n1N)CCCC3 | -12 | / | / | -3 | / | -5 | /
CC12CCC(c3c1nc1ccccc1[n+]3[O-])C2(C)C (stereo not drawn) | -7 | 5.4* | -3 | -7 | 7 | 1 | 0.08*
O=C(CCN1C(=O)c2ccccc2C1=O)C1=NN[C@@H]2C(=O)N(c3ccc4c(c3)OCCO4)C(=O)[C@H]12 | -17 | / | / | -6 | / | -10 | /
COC(=O)c1cc(C#N)c(NCc2ccccc2)nc1C | -10 | 14* | -4 | 0 | -15 | -30 | 0.087*
Cc1ccc(NC(=O)/C(C#N)=N/Nc2ccc(C(=O)O)cc2)c(C)c1 | -22 | / | / | 3 | / | -10 | /
O=C(CCCN1C(=O)c2ccccc2C1=O)NCC1CCCO1 (stereo not drawn) | 4 | 2 | -10 | -10 | -1 | -8 | 0.035
O=C(CSc1cccc[n+]1[O-])Nc1ccc(C(F)(F)F)cc1[N+](=O)[O-] | -7 | / | / | 3 | / | -3 | /
Cc1nnc(SCC(=O)N2CCCC2)n(N)c1=O | -1 | / | / | -8 | / | 1 | /
COc1ccc(CCn2c(-c3ccccc3)nc3c(c(=O)c4ccccc4n3C)c2=O)cc1 | -6 | -1.2 | -58 | -5 | 31* | -4 | /
COc1ccccc1NC(=O)C1CCCN(S(=O)(=O)c2cnc[nH]2)C1 (stereo not drawn) | -2 | 1.5 | 29 | -5 | 7 | -24 | 0.043
CC(C)(C)c1cc(C(=O)N/N=C/c2ccco2)n[nH]1 | 17 | 9.9* | -24 | -18 | 0 | -9 | 0.071*
CS(=O)(=O)c1nc(-c2ccc(F)cc2)cc(C(F)(F)F)n1 | -10 | / | / | -2 | / | 2 | /
CN(C)C=Nc1ccccc1C1C=NNC1=O (stereo not drawn) | 30 | / | / | 2 | / | -13 | /
CC(C)NC1CS(=O)(=O)CC1O (stereo not drawn) | -6 | 5.5* | -22 | -4 | 58* | -9 | 0.095*
C[C@@H](C(=O)Nc1ccc2ccccc2c1)[C@@H]1C[C@@]1(C)[C@@H](NC(=O)c1ccccc1)c1ccccc1 | 1 | 1.2 | -34 | -26 | 4 | -6 | /
CC(C)N(C(=O)Cn1cc(SCC(N)=O)c2ccccc21)C(C)C | 2 | / | / | 1 | / | -7 | /
CCOC(=O)c1nonc1NC(C)=O | 4 | 0.54 | -22 | -15 | / | -9 | /
O=C(/C=C/c1cccs1)c1ccc(Br)cc1 | 8 | -0.69 | -32 | 2 | -33 | / | /
COc1ccc(OCC(=O)Nc2cccc(NC(=O)COc3ccc(OC)cc3)n2)cc1 | -6 | 3.1* | -16 | -6 | -8 | -5 | 0.067
COCC(C)NC(=O)CCS(=O)(=O)c1nc(-c2ccc(OC)cc2)cc(C(F)(F)F)n1 (stereo not drawn) | -24 | -1 | -59 | -6 | -6 | -4 | /
Cc1ccccc1NC(NC(=O)OCCn1c([N+](=O)[O-])cnc1C)C(Cl)(Cl)Cl (stereo not drawn) | -10 | 8.3* | -19 | 2 | -3 | -7 | 0.1*
CCCCN(C)CCNC(=O)c1ccc(Cn2c(=S)[nH]c3ccc(Br)cc3c2=O)cc1 | 1 | / | / | -8 | / | -5 | /
CCN(CC)CCCNC(=O)c1sc2nc(-c3ccc(F)cc3)cn2c1C | -4 | 3.6* | 7 | -1 | -10 | 5 | 0.083*
Cc1ccc(N/N=C(\C#N)C(N)=S)c(C)c1 | -9 | -2 | 95* | -4 | -4 | -3 | /
Clc1ccccc1Cc1noc(CN2CCN(c3cnccn3)CC2)n1 | -23 | / | / | -4 | / | 32* | /
SMILES | Tb hexokinase | SDO1 yeast rescue | Yeast growth inh | RBBP9 inh | Yeast life ext | NCF1 inh | SDO1 rescue DR
COCCCN1C(=O)C(O)=C(C(=O)c2ccco2)C1c1ccccc1 (stereo not drawn) | -12 | 2 | -22 | -2 | -15 | -8 | 0.097*
CC1=CC=CC2=NC(=O)CC(C)(C(=O)O)N12 (stereo not drawn) | -11 | / | / | 1 | / | -8 | /
O=C(CSc1cccc[n+]1[O-])c1cccs1 | -3 | / | / | 1 | / | 3 | /
O=C(CCSCCc1ccncc1)NCCCN1CCOCC1 | -3 | 2.6 | -50 | -9 | -13 | -15 | 0.1*
O=C(CSc1ccc(Cl)cc1)NC1CCCC1 | -1 | 0.12 | -5 | 7 | -4 | -8 | /
Cc1ccc(S(=O)(=O)Cn2nnnc2C(c2ccc(F)cc2)N2CCCCC2)cc1 (stereo not drawn) | 1 | -1.2 | -41 | -2 | -16 | 0 | /
Cc1nnc(NC(=O)CSc2ncnc3c2cnn3-c2ccccc2C)s1 | 2 | 1.5 | -49 | -3 | -2 | -7 | 0.042
CC(C)NC(=O)CSCc1cccc(Br)c1 | -6 | 5.2* | -57 | -2 | -7 | -1 | 0.064
CCCN1CCC(=O)N([C@H](CSc2ccc(OC)cc2)c2ccccc2)CC1 | -3 | / | / | / | / | -16 | /
CCN(C(=O)c1cc2ccccc2oc1=O)c1cccc(C)c1 | 37 | -0.5 | 5 | -8 | -8 | -2 | /
CC12CCC(C(=O)n3c1nc1ccccc13)C2(C)C (stereo not drawn) | 6 | -0.88 | 7 | -11 | 8 | -11 | /
COc1cc2c(cc1NC(=O)c1cccc([N+](=O)[O-])c1)oc1ccccc12 | -5 | 3* | 0 | 5 | -6 | -5 | 0.04
C/C(=N\NC(=O)c1ccccn1)c1ccc(Cl)cc1 | -21 | / | / | -4 | / | -4 | /
O=C(CN1CCc2ccccc2C1)c1cccs1 | -5 | 5.6* | 17 | -4 | 2 | -4 | 0.096*
O=C(O)Cc1ccc(N=Cc2c(O)ccc3ccccc23)cc1 | 4 | -0.62 | -30 | 0 | 57* | -11 | /
CC(/C=C/C(=O)c1ccc(C)cc1)=C\c1ccccc1 | 4 | -1.1 | -10 | -10 | -9 | -8 | /
CCCNC(=O)CS(=O)Cc1nc(-c2ccccc2C)oc1C (stereo not drawn) | 6 | 0.59 | 1 | 4 | -7 | 0 | /
Cc1cccc(N2C(=O)CC(SC(=Nc3ccccc3)Nc3ccccc3)C2=O)c1 (stereo not drawn) | -4 | -2 | -2 | -11 | -15 | -14 | /
CCOC(=O)C1=NNC2C(=O)N(Cc3ccccc3)C(=O)C12 (stereo not drawn) | -2 | / | / | -7 | / | -8 | /
COc1ccccc1NC(=O)CSc1nc(C)c2c(c1C#N)CCCC2 | -10 | 1.9 | -42 | -7 | -16 | 0 | 0.078*
Cc1oc2cc(O)ccc2c(=O)c1-c1cnn(-c2ccccc2)c1 | 5 | 5* | -28 | 3 | -3 | -11 | 0.064
CCC(C)C(NC(=O)c1ccccc1NC(=O)c1ccco1)C(=O)NNC(=O)c1ccncc1 (stereo not drawn) | -13 | / | / | 2 | / | 0 | /
COC(=O)c1ccc(NC(=S)N2CCN(Cc3ccccc3OC)CC2)cc1 | -14 | / | / | -5 | / | -8 | /
